Measurements reported in article PMC5659729 (Life sciences, 2017).
“Also recorded” adds a separate entry of the source.

Key:
Swiss Webster mice = experiment: Diclofenac-induced gastric ulcers, ulcer index scoring; assay type: in vivo
IL-6 = experiment: Inflammatory marker in serum by ELISA; assay type: in vivo, mice; details: for Level of IL-6 in serum versus vehicle: DCF 100 mg/kg p.o. single dose; for Level of IL-6 in serum versus DCF: pre-treatment TPPU 0.1 mg/kg or OME 50 mg/kg before DCF 100 mg/kg
Procedure, shortened: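 Blood without anticoagulant was collected at sacrifice 6 h post-dose and spun at 4 °C. Serum IL-6 was measured with a pre-coated mouse ELISA kit, in duplicate, n=3–4 animals, reported as mean ± SD.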

[1] = Quantification of drugs in plasma by LC-MS/MS; assay type: in vivo, mice; details: for Alterations in blood levels when TPPU and DCF co-administered: TPPU 0.1 mg/kg/day + DCF 100 mg/kg
gastric epithelial cells = experiment: TUNEL assay of gastric cell apoptosis; assay type: in vivo, mice; details: for DCF-induced apoptosis of stomach epithelial cells (TUNEL) versus DCF: pre-treatment TPPU 0.1 mg/kg or OME 50 mg/kg before DCF 100 mg/kg
[2] = Quantification of pH in gastric content; assay type: in vivo, mice; details: DCF 100 mg/kg single dose; TPPU 0.1 mg/kg 7 days + DCF; omeprazole 50 mg/kg 5 days + DCF
TNF-α = experiment: Inflammatory marker in serum by ELISA; assay type: in vivo, mice; details: for Level of TNF-α in serum versus DCF: pre-treatment TPPU 0.1 mg/kg or OME 50 mg/kg before DCF 100 mg/kg
[3] = tested on: gastric mucosa of Swiss Webster mice; experiment: Histopathological evaluation of stomach sections; assay type: in vivo; details: DCF 100 mg/kg alone or after TPPU 0.1 mg/kg or OME 50 mg/kg
TxB2/PGE2 = experiment: PGE2 and TxB2 in plasma; assay type: in vivo, mice; details: for Level of TxB2/PGE2 in plasma of DCF treated mice: TPPU 0.1 mg/kg or omeprazole 50 mg/kg + DCF 100 mg/kg
COX = experiment: PGE2 in stomach as marker of COX activity; assay type: in vivo, mice; details: TPPU 0.1 mg/kg or OME 50 mg/kg + DCF 100 mg/kg
[4] = 16 h after radioactive omeprazole administration; cited from earlier work
[5] = cited from earlier work
CYP3A4 = details: cited from earlier work
[6] = tested on: DCF-induced intestinal ulcers; details: cited from earlier work
recombinant mouse sEH = details: affinity purified recombinant mouse sEH; cited from earlier work
[7] = mice; cited from earlier work
[8] = tested on: piroxicam-induced inflammatory bowel disease; details: cited from earlier work

What does the source list for O=C(O)Cc1ccccc1Nc1c(Cl)cccc1Cl [Diclofenac, diclofenac sodium]?
Gastric ulcer score 18 h after dosing (Swiss Webster mice; single DCF dose 100 mg/kg, 18 h): returned to normal levels; Level of IL-6 in serum versus vehicle (IL-6): increased levels of IL-6 significantly; Level of IL-6 in serum versus vehicle (IL-6; listed as DCF): significant increase (p < 0.05); concentration at 6 h ([1]; Swiss Webster, mouse, plasma, oral, Mean plasma concentration of DCF, mice that received DCF or DCF + TPPU): 4000 ng/mL; Alterations in blood levels when TPPU and DCF co-administered [1]: not observed; Mean plasma concentration of diclofenac, diclofenac only versus DCF + OME ([1]; difference not significant, n=4): approximately 2 times; Apoptosis of stomach epithelial cells (TUNEL positive cells) versus vehicle (gastric epithelial cells; DCF 100 mg/kg, listed as DCF): increased apoptosis significantly; Effect on pH of stomach (gastric content) [2]: did not alter the pH of stomachs; Level of TNF-α in serum versus vehicle (TNF-α; DCF 100 mg/kg p.o. single dose): significant increase (p < 0.05); also recorded: increased level of TNF-α significantly; Histopathological observation of gastric mucosa [3]: ulceration was observed; Levels of TxB2/PGE2 in plasma versus vehicle (TxB2/PGE2; DCF 100 mg/kg): significantly decreased; Levels of PGE2 in plasma versus vehicle (TxB2/PGE2; data not shown): not statistically (data not shown) different; Level of TxB2 in plasma (TxB2/PGE2; mice treated with only DCF, level of detection 20 pM): < 20 pM

Which results are given for COc1ccc2[nH]c([S+]([O-])Cc3ncc(C)c(OC)c3C)nc2c1 (stereo not shown) [Omeprazole]?
Effect on COX activity in stomach (level of PGE2) of DCF treated mice (COX): did not increase the activity of COX; Incidence of ulceration relative to TPPU + DCF treated animals (Swiss Webster mice; OME 50 mg/kg + DCF 100 mg/kg versus TPPU 0.1 mg/kg + DCF): higher; Level of IL-6 in serum versus DCF (IL-6; listed as OME): normalized the level of these cytokines; DCF-induced apoptosis of stomach epithelial cells (TUNEL) versus DCF (gastric epithelial cells; listed as OME): decreased apoptosis significantly; Radioactivity of the stomach relative to blood [4]: 100 times; Level of TNF-α in serum versus DCF (TNF-α; listed as OME): normalized the level of these cytokines; Half-life monitored in the blood [5]: 5 to 15 min; Histopathological observation of gastric mucosa [3]: minimized gastric erosion; Effect on activity of CYP3A4 (CYP3A4): increase activity of CYP3A4; Level of TxB2/PGE2 in plasma of DCF treated mice (TxB2/PGE2): increased the level of TxB2/PGE2

Which “Effect on COX activity in stomach (level of PGE2) of DCF treated mice” value (COX) does the source give for CCC(=O)N1CCC(NC(=O)Nc2ccc(OC(F)(F)F)cc2)CC1 [TPPU, N-[1-(1-oxopropyl)-4-piperidinyl]-N′-[4-(trifluoromethoxy)phenyl)-urea] here?
Its value is “did not increase the activity of COX”.

And the “Level of IL-6 in serum versus DCF” value (IL-6)?
The value was “normalized the level of these cytokines; also recorded: decreased level of IL-6 significantly”.

What about the “DCF-induced apoptosis of stomach epithelial cells (TUNEL) versus DCF” value (gastric epithelial cells) of the same compound?
The value was “decreased DCF-induced apoptosis of gastric cells; also recorded: decreased apoptosis significantly”.

What about the “Effect on DCF-induced intestinal ulcers” value [6] of the same compound?
Its value is “decreased DCF-induced intestinal ulcers”.

What about the “Level of TNF-α in serum versus DCF” value (TNF-α) of the same compound?
The value was “normalized the level of these cytokines; also recorded: decreased level of TNF-α significantly”.

What about the “Histopathological observation of gastric mucosa” value [3] of the same compound?
The value was “Ulceration was minimal”.

What about the Oral availability [7] of the same compound?
Its Oral availability is “high oral availability”.

What about the “Level of TxB2/PGE2 in plasma of DCF treated mice” value (TxB2/PGE2) of the same compound?
The value was “increased the level of TxB2/PGE2”.

Which “Effect on piroxicam-induced inflammatory bowel disease” value [8] does the source give for O=C(NC12CC3CC(CC(C3)C1)C2)N[C@H]1CC[C@H](Oc2ccc(C(=O)O)cc2)CC1 [t-AUCB, trans-4-[4-(3-adamantan-1-yl-ureido)-cyclohexyloxy]-benzoic acid] here?
Its value is “decrease piroxicam (a COX inhibitor)-induced inflammatory bowel disease”.
